Converted amounts (≈) assume the structure as drawn.
Legend:
Type in all cases: functional
Bacillus subtilis = test: Antibacterial activity against penicillin-susceptible Bacillus subtilis ATCC 9372 incubated for 24 hrs by broth dilution method; conditions: ATCC 9372, 24 h
Summary of the method: (§1)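 CLSI broth microdilution in cation-adjusted Mueller-Hinton broth. Twofold dilutions spanned 0.25–128 or 0.5–256 µg/mL, with CAM and AZM as controls. Log-phase bacteria were added and incubated 24 h at 37 °C. MIC was read by turbidity as the concentration of the last clear well.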

Streptococcus pyogenes [1] = test: Antibacterial activity against erythromycin-resistant Streptococcus pyogenes 2 clinical isolate incubated for 24 hrs by broth dilution method
Streptococcus pneumoniae [2] = test: Antibacterial activity against erythromycin-resistant Streptococcus pneumoniae B1 expressing the ermB incubated for 24 hrs by broth dilution method
Staphylococcus aureus [3] = test: Antibacterial activity against erythromycin-susceptible Staphylococcus aureus ATCC 25923 incubated for 24 hrs by broth dilution method; conditions: ATCC 25923, 24 h; summary of the method: as §1
Escherichia coli = test: Antibacterial activity against penicillin-susceptible Escherichia coli ATCC 25922 incubated for 24 hrs by broth dilution method; conditions: ATCC 25922, 24 h; summary of the method: as §1
Staphylococcus aureus [4] = test: Antibacterial activity against penicillin-resistant Staphylococcus aureus ATCC 31007 incubated for 24 hrs by broth dilution method; conditions: ATCC 31007, 24 h
Streptococcus pyogenes [5] = test: Antibacterial activity against erythromycin-susceptible Streptococcus pyogenes 1 clinical isolate incubated for 24 hrs by broth dilution method; summary of the method: as §1
Staphylococcus aureus [6] = test: Antibacterial activity against methicillin-resistant Staphylococcus aureus ATCC 43300 incubated for 24 hrs by broth dilution method; conditions: ATCC 43300, 24 h
Pseudomonas aeruginosa = test: Antibacterial activity against penicillin-susceptible Pseudomonas aeruginosa ATCC 27853 incubated for 24 hrs by broth dilution method; conditions: ATCC 27853, 24 h; summary of the method: as §1
Streptococcus pneumoniae [7] = test: Antibacterial activity against erythromycin-resistant Streptococcus pneumoniae AB11 expressing the ermB and mefA incubated for 24 hrs by broth dilution method

Row | SMILES | MIC (Bacillus subtilis) [µg/mL] | MIC (Streptococcus pyogenes [1]) [µg/mL] | MIC (Streptococcus pneumoniae [2]) [µg/mL] | MIC (Staphylococcus aureus [3]) [µg/mL] | MIC (Escherichia coli) [µg/mL] | MIC (Staphylococcus aureus [4]) [µg/mL] | MIC (Streptococcus pyogenes [5]) [µg/mL] | MIC (Staphylococcus aureus [6]) [µg/mL] | MIC (Pseudomonas aeruginosa) [µg/mL] | MIC (Streptococcus pneumoniae [7]) [µg/mL]
1 | CCCc1ccc(-n2cc(COC[C@H]3CN(C)C[C@@H](C)[C@@H](O)[C@H](C)C[C@@](C)(OC)[C@H](O[C@@H]4O[C@H](C)C[C@H](N(C)C)[C@H]4O)[C@@H](C)[C@H](O[C@H]4C[C@@](C)(OC)[C@@H](O)[C@H](C)O4)[C@@H](C)C(=O)O3)nn2)cc1 | 0.5 (≈ 0.535 µM) | 64 (≈ 68.5 µM) | 64 (≈ 68.5 µM) | 0.5 (≈ 0.535 µM) | 64 (≈ 68.5 µM) | 128 (≈ 137 µM) | 1 (≈ 1.07 µM) | 128 (≈ 137 µM) | 16 (≈ 17.1 µM) | 32 (≈ 34.3 µM)
2 | COc1ccc(-c2cn(C[C@@H]3COC(=O)[C@H](C)[C@@H](O[C@H]4C[C@@](C)(OC)[C@@H](O)[C@H](C)O4)[C@H](C)[C@@H](O[C@@H]4O[C@H](C)C[C@H](N(C)C)[C@H]4O)[C@](C)(OC)C[C@@H](C)[C@H](O)[C@H](C)CN3C)nn2)cc1 | 32 (≈ 35.9 µM) | 128 (≈ 143 µM) | 128 (≈ 143 µM) | 64 (≈ 71.7 µM) | > 128 | 32 (≈ 35.9 µM) | 4 (≈ 4.48 µM) | 128 (≈ 143 µM) | > 128 | 128 (≈ 143 µM)
3 | CCCCc1ccc(-c2cn(C[C@H]3CN(C)C[C@@H](C)[C@@H](O)[C@H](C)C[C@@](C)(OC)[C@H](O[C@@H]4O[C@H](C)C[C@H](N(C)C)[C@H]4O)[C@@H](C)[C@H](O[C@H]4C[C@@](C)(OC)[C@@H](O)[C@H](C)O4)[C@@H](C)C(=O)O3)nn2)cc1 | 1 (≈ 1.09 µM) | 16 (≈ 17.4 µM) | 16 (≈ 17.4 µM) | 1 (≈ 1.09 µM) | 128 (≈ 139 µM) | 32 (≈ 34.8 µM) | 0.06 (≈ 0.0653 µM) | 16 (≈ 17.4 µM) | 64 (≈ 69.7 µM) | 32 (≈ 34.8 µM)
4 | CO[C@]1(C)C[C@@H](C)[C@H](O)[C@H](C)CN(C)C[C@H](COCc2cn(-c3ccc(C)cc3)nn2)OC(=O)[C@H](C)[C@@H](O[C@H]2C[C@@](C)(OC)[C@@H](O)[C@H](C)O2)[C@H](C)[C@H]1O[C@@H]1O[C@H](C)C[C@H](N(C)C)[C@H]1O | ≤ 0.25 | 64 (≈ 70.6 µM) | 256 (≈ 283 µM) | 0.5 (≈ 0.552 µM) | 64 (≈ 70.6 µM) | 256 (≈ 283 µM) | 1 (≈ 1.1 µM) | 256 (≈ 283 µM) | 16 (≈ 17.7 µM) | 64 (≈ 70.6 µM)
5 | CO[C@]1(C)C[C@@H](C)[C@H](O)[C@H](C)CN(C)C[C@@H](COCc2cn(-c3ccc(C)cc3)nn2)OC(=O)[C@H](C)[C@@H](O[C@H]2C[C@@](C)(OC)[C@@H](O)[C@H](C)O2)[C@H](C)[C@H]1O[C@@H]1O[C@H](C)C[C@H](N(C)C)[C@H]1O | 2 (≈ 2.21 µM) | 32 (≈ 35.3 µM) | 128 (≈ 141 µM) | 4 (≈ 4.41 µM) | 128 (≈ 141 µM) | 256 (≈ 283 µM) | 4 (≈ 4.41 µM) | 128 (≈ 141 µM) | 128 (≈ 141 µM) | 64 (≈ 70.6 µM)
6 | CCCCc1ccc(-c2cn(C[C@@H]3COC(=O)[C@H](C)[C@@H](O[C@H]4C[C@@](C)(OC)[C@@H](O)[C@H](C)O4)[C@H](C)[C@@H](O[C@@H]4O[C@H](C)C[C@H](N(C)C)[C@H]4O)[C@](C)(OC)C[C@@H](C)[C@H](O)[C@H](C)CN3C)nn2)cc1 | 32 (≈ 34.8 µM) | 16 (≈ 17.4 µM) | 64 (≈ 69.7 µM) | 128 (≈ 139 µM) | 128 (≈ 139 µM) | 64 (≈ 69.7 µM) | 16 (≈ 17.4 µM) | 128 (≈ 139 µM) | > 128 | 64 (≈ 69.7 µM)
7 | CO[C@]1(C)C[C@@H](C)[C@H](O)[C@H](C)CN(C)C[C@@H](COCc2cn(-c3ccccn3)nn2)OC(=O)[C@H](C)[C@@H](O[C@H]2C[C@@](C)(OC)[C@@H](O)[C@H](C)O2)[C@H](C)[C@H]1O[C@@H]1O[C@H](C)C[C@H](N(C)C)[C@H]1O | 0.5 (≈ 0.56 µM) | 128 (≈ 143 µM) | > 256 | 2 (≈ 2.24 µM) | 128 (≈ 143 µM) | > 256 | 2 (≈ 2.24 µM) | > 256 | 128 (≈ 143 µM) | 128 (≈ 143 µM)
8 | CO[C@]1(C)C[C@@H](C)[C@H](O)[C@H](C)CN(C)C[C@@H](Cn2cc(-c3ccccc3)nn2)OC(=O)[C@H](C)[C@@H](O[C@H]2C[C@@](C)(OC)[C@@H](O)[C@H](C)O2)[C@H](C)[C@H]1O[C@@H]1O[C@H](C)C[C@H](N(C)C)[C@H]1O | 1 (≈ 1.16 µM) | 64 (≈ 74.2 µM) | 64 (≈ 74.2 µM) | 0.5 (≈ 0.58 µM) | 64 (≈ 74.2 µM) | 128 (≈ 148 µM) | 0.5 (≈ 0.58 µM) | 256 (≈ 297 µM) | 64 (≈ 74.2 µM) | 64 (≈ 74.2 µM)
9 | CO[C@]1(C)C[C@@H](C)[C@H](O)[C@H](C)CN(C)[C@@H](Cn2cc(-c3ccccc3)nn2)COC(=O)[C@H](C)[C@@H](O[C@H]2C[C@@](C)(OC)[C@@H](O)[C@H](C)O2)[C@H](C)[C@H]1O[C@@H]1O[C@H](C)C[C@H](N(C)C)[C@H]1O | 16 (≈ 18.6 µM) | 128 (≈ 148 µM) | 256 (≈ 297 µM) | 32 (≈ 37.1 µM) | > 128 | 256 (≈ 297 µM) | 2 (≈ 2.32 µM) | 256 (≈ 297 µM) | > 128 | 128 (≈ 148 µM)
